Columns and labels:
[1] = folding enthalpy; higher = less favourable; fluorescence melt of hairpins on a sequencing array, two-state fit; conditions: sodium 0.088 M
Procedure, shortened: (§1)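 On a sequenced MiSeq flow cell, library hairpins with annealed Cy3 and quencher oligos were imaged for Cy3 fluorescence in 2.5 °C steps up to 60 °C, in 50 mM Na-HEPES pH 8.0, 25 mM NaCl. Normalisation used pre-quench Cy3 and control constructs. Bootstrapped two-state fits gave melting temperature and folding enthalpy, combined by inverse variance across four replicates and with fitted temperatures raised by 9.35 °C to match UV melts.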

[2] = melting temperature; fluorescence melt of hairpins on a sequencing array, two-state fit, raised by 9.35 °C to match UV melts; conditions: sodium 0.088 M
Procedure, shortened: as §1

Row | Sequence | folding enthalpy [1] [kcal/mol] | Tm [2] [°C]
1 | GATCACTCAGGTGATC ((((((....)))))) | -37 | 57.4
2 | GATCACTCCAGTGATC ((((((....)))))) | -30.5 | 58.4
3 | GATCACTCCCGTGATC ((((((....)))))) | -47.2 | 55.8
4 | GATCACTCTAGTGATC ((((((....)))))) | -40.4 | 59.9
5 | GATCACTCTCGTGATC ((((((....)))))) | -41.8 | 55.7
6 | GATCACTCTGGTGATC ((((((....)))))) | -39.8 | 58.8
7 | GATCACTGCCGTGATC ((((((....)))))) | -44.5 | 55.9
8 | GATCACTGGAGTGATC ((((((....)))))) | -48.7 | 55.7
9 | GATCACTGGTGTGATC ((((((....)))))) | -36.7 | 58
10 | GATCACTTATGTGATC ((((((....)))))) | -37.5 | 56.7
11 | GATCACTTCCGTGATC ((((((....)))))) | -35.8 | 56.5
12 | GATCACTTGAGTGATC ((((((....)))))) | -42.4 | 56.1
13 | GATCAGAAAGCTGATC ((((((....)))))) | -31.6 | 43
14 | GATCAGAACCTGATC ((((((...)))))) | -36.2 | 46.7
15 | GATCAGAAGTCTGATC ((((((....)))))) | -30 | 49
16 | GATCAGACCCTGATC ((((((...)))))) | -33.4 | 47.7
17 | GATCAGACCTCTGATC ((((((....)))))) | -40.6 | 48.4
18 | GATCAGACGAAAGTCATC (((..(((....)))))) | -9.11 | 23.3
19 | GATCAGAGCGCTGATC ((((((....)))))) | -27.4 | 49.1
20 | GATCAGAGGCCTGATC ((((((....)))))) | -34.6 | 48.5
21 | GATCAGAGGCTGATC ((((((...)))))) | -32.9 | 48.7
22 | GATCAGATACCTGATC ((((((....)))))) | -36.7 | 48
23 | GATCAGATATCTGATC ((((((....)))))) | -47.9 | 50.3
24 | GATCAGATCCTGATC ((((((...)))))) | -37 | 48.2

Row | Sequence | folding enthalpy [1] [kcal/mol] | Tm [2] [°C]
25 | GATCAGATCGCTGATC ((((((....)))))) | -28.2 | 48.9
26 | GATCAGATTACTGATC ((((((....)))))) | -30.3 | 50
27 | GATCAGCAAACTGATC ((((((....)))))) | -32 | 48.2
28 | GATCAGCAACCTGATC ((((((....)))))) | -33 | 46.2
29 | GATCAGCAAGCTGATC ((((((....)))))) | -33 | 58.7
30 | GATCAGCACGCTGATC ((((((....)))))) | -42.1 | 62.3
31 | GATCAGCATCCTGATC ((((((....)))))) | -32.5 | 48
32 | GATCAGCCACTGATC ((((((...)))))) | -32 | 48.6
33 | GATCAGCCCACTGATC ((((((....)))))) | -37.6 | 51.6
34 | GATCAGCCCCTGATC ((((((...)))))) | -36.2 | 49.2
35 | GATCAGCCTCTGATC ((((((...)))))) | -38.5 | 47.9
36 | GATCAGCCTGCTGATC ((((((....)))))) | -41.5 | 64.1
37 | GATCAGCGAACTGATC ((((((....)))))) | -34.4 | 49.3
38 | GATCAGCGACCTGATC ((((((....)))))) | -31.3 | 47.4
39 | GATCAGCGGCTGATC ((((((...)))))) | -51 | 50.7
40 | GATCAGCGTTCTGATC ((((((....)))))) | -37.3 | 49.8
41 | GATCAGCTACTGATC ((((((...)))))) | -35.2 | 49.1
42 | GATCAGCTAGCTGATC ((((((....)))))) | -48 | 62.1
43 | GATCAGCTCGCTGATC ((((((....)))))) | -57.4 | 62.9
44 | GATCAGGACACTGATC ((((((....)))))) | -45.4 | 56.7
45 | GATCAGGACGCTGATC ((((((....)))))) | -41.7 | 54.2
46 | GATCAGGACTCTGATC ((((((....)))))) | -40.6 | 55.6
47 | GATCAGGAGACTGATC ((((((....)))))) | -37.6 | 51.3
48 | GATCAGGAGTCTGATC ((((((....)))))) | -38.7 | 48.2

— the array DNA melting data of Ke et al. (doi:10.1101/2024.01.08.574731)
